Source: PubChem BioAssay AID588455 (Southern Research Specialized Biocontainment Screening …, 2011)

System: HEp-2 RSV Long CPE inhibition, luminescence viability
Test: RSV cytopathic effect inhibition in HEp-2 cells, dose response, cell-based, synthesized compounds, set 13 (AID 588455)
Procedure, shortened: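 Test system: RSV Long-infected HEp-2 cells; reagent: RSV strain Long virus at MOI 0.45; times: 6 days of virus and compound exposure at 37 °C; technique: luminescent CPE signal; read-out basis: % CPE inhibition and IC50 (4-parameter fit, 0–100 fixed)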

Row | SMILES | IC50
1 | COCCCNC(=O)c1ccc(Cn2c(=O)c3ccccc3n(Cc3ccc([N+](=O)[O-])cc3)c2=O)cc1 | 480 nM
2 | COCCCNC(=O)c1ccc(Cn2c(=O)c3ccccc3n(Cc3ccc(Br)cc3)c2=O)cc1 | 480 nM
3 | COCCCNC(=O)c1ccc(Cn2c(=O)c3ccccc3n(Cc3ccc(Cl)cc3)c2=O)cc1 | 970 nM
